Results on 2 compounds are retold here after publication PMC8919062 (European journal of medicinal chemistry, 2021).

Assay [1] concerns Class I/IIb HDACs. The experiment in a line: class-distinguishing fluorogenic substrates whole-cell assay, class I/IIb, L3.6. Type of assay: cell-based. The conditions noted are these: read-out: IC50 Class I/IIb HDACs, L3.6 cells. The method, boiled down:
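Whole cells incubated with 200 µM Boc-Lys-Ac (class-I/IIb selective substrate) in RPMI without phenol red plus 0.1% FBS, 3 h at 37 °C. Test compound given as an 11-point curve at 5% final DMSO; 5 µM trichostatin A served as positive control and DMSO alone as negative control. Trypsin developer (2.5 mg/mL, with tween 80) added for 1 h to lyse cells and release fluorophore. Read at ex 360 / em 460 nm; IC50 by nonlinear fit.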

A further assay concerns Other HDACS. As to the kind of experiment: fluorogenic assay against recombinant HDAC proteins, other HDACs. Type of assay: biochemical, human. The conditions noted are these: read-out: IC50 Other HDACS. The method in brief: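 Recombinant human HDACs screened with commercial fluorogenic enzyme assay kits, following the manufacturer protocol, at 9 dilutions of test compound. Fluorescence read on a microplate reader. IC50 from nonlinear curve fit of % HDAC activity inhibition vs compound concentration.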

Assay [2] has as its system indigenous class-IIa HDACs. The conditions noted are these: read-out: IC50 binding to indigenous class-IIa HDACs; THP-1 cells; ref [19]; cited from earlier work.
In another assay the test system is HDAC4. The conditions noted are these: read-out: IC50 HDAC4 non-cell-based inhibition; ref [19],[20]; cited from earlier work.
A further assay concerns HDAC5. The conditions noted are these: read-out: IC50 HDAC5 non-cell-based inhibition; ref [19],[20]; cited from earlier work.
The test system of another assay is HDAC9. The conditions noted are these: in words; ref [19],[20]; cited from earlier work.
The next assay has as its system Class IIa HDACs. The experiment in a line: class-distinguishing fluorogenic substrates whole-cell assay, class IIa, HT-29. The assay is classed as cell-based. As to conditions: read-out: IC50 Class-IIa, HT-29 cells, Boc-Lys-TFA substrate.
Assay [3] concerns Class I/IIb HDACs. The experiment in a line: class-distinguishing fluorogenic substrates whole-cell assay, class I/IIb, HT-29. Type of assay: cell-based. The conditions noted are these: read-out: IC50 Class-I/IIb, HT-29 cells, Boc-Lys-Ac substrate.

On to `CC(C)(CNC(=O)c1cccc(-c2noc(C(F)(F)F)n2)c1)c1coc(-c2ccccc2)n1` [TMP195], for which the IC50 in the assay on Class I/IIb HDACs [1] was greater than 5 µM; in the assay on Other HDACS, greater than 5 µM; in assay [2], 0.3 µM; in the assay with HDAC4, greater than 0.1 µM; in the assay with HDAC5 it was greater than 0.1 µM. For the same compound, the “IC50 HDAC9 non-cell-based inhibition” value in the assay with HDAC9 is “low nM range”.
As for “N-(3-(benzylamino)-2,2-dimethyl-3-oxopropyl)-4-(5-(trifluoromethyl)-1,2,4-oxadiazol-3-yl)benzamide [Compound 10]”, the IC50 in the assay with Class IIa HDACs was 0.933 ± 0.26 µM; in the assay on Class I/IIb HDACs [3], greater than 15 µM.
